Experimental data: publication PMC7007868 (Molecular cancer therapeutics, 2019)
pEC50, pIC50: −log10 of the molar value. Read-outs that look alike come from different tables or passages of the source.

Experiments:
[1] = test system: immortalized Schwann cells (ipn02.32λ); assay: Alamar blue viability dose response; assay type: cell-based, human; settings: 72 hours drug treatment
How it was run: (§1)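 Human MPNST cells and immortalized Schwann cells were grown at 37°C in humidified 5% CO2 and exposed to test compound for 72 h. Viability was read by alamar blue fluorescence at 590 nm and expressed as percent viable relative to untreated controls. Data are given ± S.D.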

[2] = Parallel artificial membrane permeation assay; assay type: in vitro ADME; settings: PAMPA
[3] = doses over 0.6 mg/kg daily, by treatment days 6–7; cited from earlier work
[4] = test system: MPNST cells sNF02.2; assay: Alamar blue viability dose response; assay type: cell-based, human; settings: read-out: IC50 growth inhibition
[5] = test system: human MPNST cells (sNF96.2); assay: Alamar blue viability dose response; assay type: cell-based; settings: SNF96.2, 72 h, read-out: IC50 growth inhibition
How it was run: as §1

[6] = test system: FGAR amidotransferase; settings: cited from earlier work
[7] = test system: murine flank MPNST; assay: Efficacy in murine flank MPNST model; assay type: in vivo, mouse; settings: 1.2 mg/kg p.o. × 5 days, 0.5 mg/kg × 9 days; vehicle 1695 mm^3; p≤0.05
[8] = Modified Irwin assay; assay type: in vivo, mouse; settings: days 0, 8, 15; for modified Irwin battery, autonomic and somatomotor function: B6 flank MPNST mice, oxotremorine 0.5 mg/kg s.c. once
How it was run: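 B6 flank MPNST mice on the 14-day efficacy dosing regimen or vehicle were scored blind on a modified Irwin autonomic/somatomotor battery on days 0, 8 and 15, including hang time (s) from an inverted wire. A separate cohort (n=5) received oxotremorine 0.5 mg/kg s.c. 30 min before testing as assay control. Scores were averaged and normalized to day-0 vehicle; grip times were compared by multiple t-tests.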

[9] = swine and human plasma, at 1 hour; cited from earlier work
[10] = test system: glutamine utilization; assay: Quantitative glutamine analysis in tumor and plasma; assay type: in vivo, mouse
[11] = Plasma stability of JHU395, 60 min at 37°C; assay type: in vitro ADME; settings: one hour incubation, plasma of multiple species including humans
[12] = Dose tolerance in non-tumored NPcis mice; assay type: in vivo, mouse; settings: 1.2 mg/kg p.o. × 5 days then 0.5 mg/kg p.o. daily, over thirty days
[13] = test system: de novo purine biosynthesis (FGAR); assay: Quantitative FGAR analysis in tumors; assay type: in vivo, mouse; settings: JHU395 1.2 mg/kg p.o.
How it was run: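 B6 flank MPNST mice (n=8/group) were given vehicle or 1.2 mg/kg/dose p.o. for five days. Tumors were snap frozen, homogenized in methanol with 10 µM deuterated N-acetylaspartic acid internal standard (5 µL/mg) and centrifuged at 16,000 × g for 5 min. Supernatants were run by UHPLC–orbitrap full-MS negative mode against an FGAR standard curve in untreated tumor ([…]). Group means were compared by t-test.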

[14] = test system: glutamine incorporation in murine flank MPNST; assay: In vivo stable isotope flux analysis; set-up: species or system mouse; settings: 1.2 mg/kg/dose p.o. for five days; m+1, m+2 (IMP, AMP), m+3 (GMP)
How it was run: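 B6 flank MPNST mice received vehicle or test compound at 1.2 mg/kg/dose p.o. for five days. On harvest day they were dosed orally, then 30 min later given three 0.2 ml tail-vein injections of 200 mM ¹⁵N₂-glutamine, 15 min apart. Tumors were flash frozen, extracted in cold 80% methanol, dried and redissolved in 50% acetonitrile. Analysis was by C18 ion-pair (tributylamine) LC-Q-TOF MS with natural-abundance correction.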

[15] = GI, hepatic and brain toxicity assessment during 14 days oral dosing; assay type: in vivo, mouse
How it was run: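 Flank MPNST mice were dosed orally for 14 days on the efficacy regimen against vehicle (n=9) and weighed thrice weekly as percent change from start. In a subset (n=3–4/condition), jejunum was fixed overnight in 10% neutral buffered formalin, paraffin-embedded, sectioned at ~5 µm and H&E-stained. A veterinary pathologist examined the sections for apoptotic figures and crypt architecture.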

[16] = JHU395 pharmacokinetic analysis; assay type: in vivo, mouse
[17] = test system: human MPNST cells (sNF96.2) in human plasma; assay: Tumor cell-to-plasma partitioning; assay type: in vitro ADME
How it was run: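 sNF96.2 cells were washed twice in PBS and resuspended in human plasma at 7.5 million cells/mL. Test compound was spiked at 20 µM and incubated 1 h at 37°C, then spun at 1000 × g for 5 min at 4°C. Plasma and PBS-washed cell pellets were stored at -80°C, and intact prodrug and released glutamine antagonist were measured by LC-MS/MS as percent of total. Mean ± S.E.M.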

[18] = swine, cited from earlier work
[19] = test system: refractory pediatric sarcomas; settings: prolonged infusion; cited from earlier work
[20] = test system: human MPNST cells (sNF96.2); assay: Glutamine titration, alamar blue growth; assay type: cell-based; settings: SNF96.2, 72 h, read-out: EC50 of glutamine to rescue growth
How it was run: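 sNF96.2 cells were plated at 1500–2000 cells/well in standard medium. The next day the medium was replaced with glutamine-free medium made with dialyzed FBS, and fixed glutamine concentrations were added across the plate. After 72 h, growth was read by alamar blue fluorescence at 590 nm as percent growth (± S.D.).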

[21] = test system: immortalized Schwann cells (ipn02.32λ); assay: Glutamine titration, alamar blue growth; assay type: cell-based; settings: Homo sapiens, 72 h, read-out: EC50 of glutamine to rescue growth
[22] = test system: MPNST xenograft; settings: single agent, twice-daily dosed; cited from earlier work
[23] = B6 mice, thirty minutes after JHU395 1.2 mg/kg oral
[24] = flank tumored mice, JHU395 1.2 mg/kg oral
[25] = 20 μM JHU395, one hour, sNF96.2 cells in human plasma

Compound: [N-]=[N+]=CC(=O)CC[C@H](N)C(=O)O [DON, 6-diazo-5-oxo-L-norleucine, reference compound]
- effect on growth of immortalized Schwann cells [1]: minimally affected
- Papp at 5 h, 20 μM ([2]; pH 7): 0.0095 ×10⁻⁶ cm/s
- weight loss [3]: ~20%
- pIC50 ([4]; Homo sapiens, 72 h): 5.62
- pIC50 [5]: 5.01
- concentration inhibiting the enzyme that converts FGAR to FGAM [6]: low micromolar levels

Compound: CC(C)OC(=O)[C@H](CCC(=O)C=[N+]=[N-])NC(=O)OC(OC(=O)C(C)(C)C)c1ccccc1 (some centres unmarked) [JHU395]
- effect on growth of immortalized Schwann cells [1]: minimally affected
- tumor volume at end of treatment [7]: 1045 mm^3
- apparent permeability Papp ([2]; 20 μM, pH 7.0, 5 h, room temperature): 5.707 ×10⁻⁶ cm/s
- modified Irwin battery, autonomic and somatomotor function [8]: performed similarly
- grip time from an inverted wire [8]: unaffected
- prodrug remaining intact in plasma [9]: 83–88%
- plasma glutamine ([10]; flank MPNST mice, vehicle 475 nmol/ml, p≤0.0001): 729 nmol/mL
- tumor glutamine ([10]; flank MPNST mice, vehicle 1293 nmol/g, p≤0.001): 2096 nmol/g
- increase in plasma glutamine ([10]; non-tumored mice, versus vehicle): 25%
- plasma glutamine ([10]; non-tumored mice, vehicle 830 nmol/ml, p≤0.01): 1036 nmol/mL
- JHU395 remaining intact in plasma [11]: Over 80%
- tolerability of dosing regimen [12]: well-tolerated
- pIC50 ([4]; sNF02.2, 72 hours drug treatment): 5.82
- fold increase of tumor FGAR versus vehicle [13]: 75 fold
- tumor FGAR ([13]; vehicle 3.4 nmol/g, p≤0.01): 254.4 nmol/g
- ^15N2-glutamine isotopologue enrichment in IMP, AMP, GMP versus vehicle [14]: significantly lower enrichment
- change from starting weight ([15]; flank MPNST mice, 14 days oral dosing): ≤ 10%
- jejunal histology versus vehicle ([15]; subset of animals, after 14 days oral dosing): No differences
- brain histology postmortem ([15]; subset of brains, after 14 days oral dosing): no gross changes nor cortical vacuolization
- DON in jejunum [16, 23]: 0.18 nmol/g
- DON in plasma [16, 23]: 0.91 nmol/mL
- small intestine-to-plasma DON ratio [16, 23]: 0.20
- DON plasma AUC [16, 24]: 0.977 µM·h
- DON tumor AUC [16, 24]: 2.496 nmol·h/g
- DON tumor Cmax [16, 24]: 1.8 nmol/g
- accumulation of DON in GI tissue versus plasma ([16]; mice, full time-dependent pharmacokinetic analysis): no accumulation
- share of total DON measured in cells [17, 25]: 92%
- share of total DON measured in plasma [17, 25]: 8%
- intact JHU395 in MPNST cells ([17]; after one hour): minimal
- intact JHU395 in plasma ([17]; after one hour): detected
- DON brain-to-plasma ratio ([18]; DON or JHU395-derived DON): 1.38
- DON exposure in plasma AUC0→t ([18]; equimolar dose of DON or JHU395): 5.7 µM·h
- enhancement of DON brain-to-plasma ratio (JHU395 vs DON) [18]: 9.3

Compound: Sc1ncnc2nc[nH]c12 [6-MP, 6-mercaptopurine]
- disease stabilization [19]: approximately 25%

Compound: NC(=O)CC[C@H](N)C(=O)O [glutamine]
- pEC50 [20]: 3.68
- pEC50 [21]: 4.19

Compound: O=C(Cc1cccc(OC(F)(F)F)c1)Nc1ccc(CCCCc2nnc(NC(=O)Cc3ccccn3)s2)nn1 [CB-839]
- MPNST xenograft growth [22]: partially decreased

Compound: O=C1CCCN1CC#CCN1CCCC1 [oxotremorine, reference compound]
- modified Irwin battery, autonomic and somatomotor function [8]: induced significant adverse effects
